Experimental data from ChEMBL document CHEMBL1155280, “New arylthioindoles and related bioisosteres at the sulfur bridging group. 4. Synthesis, tubulin polymerization, cell growth inhibition, and molecular modeling studies” (J Med Chem, 2009).
Blank lines part the entries; values can stand above or below the molecule they belong to. The source made the active and inactive calls. The calls are words filed in the database; no cut-off is given here.

Experiments:
[1] = Inhibition of tubulin polymerization after 20 mins by spectrophotometry
Outline: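 Tubulin 10 μM in 0.8 M monosodium glutamate, pH 6.6, preincubated 15 min at 30 °C with varying drug, chilled on ice. GTP added to 0.4 mM, turbidity at 350 nm followed 20 min at 30 °C. Extent of assembly measured; IC50 ± SD.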

MCF7 [2] = experiment: Growth inhibition of human MCF7 cells after 48 hrs by sulforhodamine B assay; type: functional, cell-based; conditions: MCF7, 48 h
Bos taurus = species: Bos taurus; experiment: Inhibition of [3H]colchicine binding to bovine tubulin at 5 uM after 10 mins by DEAE-cellulose filter method
HeLa [3] = experiment: Antiproliferative activity against human HeLa cells assessed as cell proliferation at 0.5 uM after 24 hrs by MTT assay relative to control; type: functional; conditions: read-out: Activity
Outline: (§1)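 HeLa and HCT116/chr3 cells grown at 37 °C, 5% CO2 in D-MEM with 10% fetal calf serum (HCT116/chr3 medium plus 500 μg/mL G418). Seeded 1 × 10^3 cells/well, treated 24 h later for 24 h from 10 mM DMSO stock; 1% DMSO solvent control. Quadruplicate, repeated three times; given as % of control ± SD.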

HeLa [4] = experiment: Antiproliferative activity against human HeLa cells assessed as cell proliferation at 1 uM after 24 hrs by MTT assay relative to control; type: functional; conditions: read-out: Activity; outline: as §1
HCT-116 [5] = experiment: Antiproliferative activity against human HCT116 cells expressing mismatch repair gene MLH1 complemented with chromosome 3 assessed as cell proliferation at 0.5 uM after 24 hrs by MTT assay relative to control; type: functional; conditions: HCT-116, 24 h, read-out: Activity; outline: as §1
HCT-116 [6] = experiment: Antiproliferative activity against human HCT116 cells expressing mismatch repair gene MLH1 complemented with chromosome 3 assessed as cell proliferation at 1 uM after 24 hrs by MTT assay relative to control; type: functional; conditions: HCT-116, 24 h, read-out: Activity; outline: as §1
HEK293 [7] = experiment: Cytotoxicity against HEK293 cells after 48 hrs by MTT assay; type: cell-based, Homo sapiens; conditions: for Activity: human, hek293, 48 h; for IC50: Homo sapiens, HEK293, 48 h
Outline: (§2)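 MTT assay. Seeded 10^5 cells/well, compound added after 24 h at 10, 30, 50, 100, 150, 200 nM for 24 or 48 h. MTT 1 mg/mL, 2 h at 37 °C in dark, formazan dissolved in DMSO, read at 550 nm. Triplicate; 0.5% DMSO control.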

M14 [8] = experiment: Cytotoxicity against human M14 cells after 48 hrs by MTT assay; type: functional, cell-based; conditions: for IC50: M14, 48 h; outline: as §2
U-937 [9] = experiment: Cytotoxicity against human U937 cells after 48 hrs by MTT assay; type: functional, cell-based; conditions: for IC50: U-937, 48 h; outline: as §2
[10] = Growth inhibition of mouse J774.1 cells at 300 nM after 48 hrs by MTT assay relative to control; type: cell-based; conditions: read-out: GI
[11] = Growth inhibition of HSMC; type: cell-based; conditions: Homo sapiens
Outline: (§3)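 Human aortic smooth muscle, PtK2 kidney epithelial, rat A10 aortic smooth muscle and HUVEC lines grown as the supplier recommends, under 5% CO2.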

Homo sapiens = species: Homo sapiens; experiment: Selectivity index, ratio of IC50 for HSMC to IC50 for human MCF7
Outline: (§4)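 Selectivity index: IC50 in the named nontransformed line divided by IC50 in MCF-7 cells.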

[12] = Growth inhibition of Potorous tridactylus PtK2 cells; type: cell-based; outline: as §3
MCF7 [13] = experiment: Selectivity index, ratio of IC50 for Potorous tridactylus PtK2 cells to IC50 for human MCF7 cells; type: functional; outline: as §4
A10 = experiment: Growth inhibition of rat A10 cells; type: cell-based; outline: as §3
MCF7 [14] = experiment: Selectivity index, ratio of IC50 for rat A10 cells to IC50 for human MCF7 cells; type: functional; outline: as §4
HUVEC = experiment: Growth inhibition of HUVEC; type: cell-based; conditions: Homo sapiens; outline: as §3
MCF7 [15] = experiment: Selectivity index, ratio of IC50 for HUVEC to IC50 for human MCF7 cells; outline: as §4
HEK293 [16] = experiment: Cytotoxicity against HEK293 cells at 10 to 200 nM by MTT assay; type: cell-based; conditions: human, hek293, 0.2 µM; TDE = time-dependent effect; outline: as §2
M14 [17] = experiment: Cytotoxicity against human M14 cells at 10 to 200 nM by MTT assay; type: functional, cell-based; conditions: TDE = time-dependent effect; outline: as §2
U-937 [18] = experiment: Cytotoxicity against human U937 cells at 10 to 200 nM by MTT assay; type: functional, cell-based; conditions: TDE = time-dependent effect; outline: as §2
HEK293 [19] = experiment: Cytotoxicity against HEK293 cells assessed as effect on cell morphology at 300 nM after 48 hrs by time-lapse microscopy; type: cell-based; conditions: human, hek293, 48 h, 0.3 µM
Outline: (§5)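 Morphology of HEK and M14 cells followed by time-lapse microscopy in 96-well plates at 37 °C, 5% CO2, with images captured every hour over 48 h.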

M14 [20] = experiment: Cytotoxicity against human M14 cells assessed as effect on cell morphology at 300 nM after 48 hrs by time-lapse microscopy; type: functional, cell-based; outline: as §5
Saccharomyces cerevisiae [21] = experiment: Toxicity in Saccharomyces cerevisiae assessed as growth inhibition at first dilution at 20 uM after 3 days; type: organism-based; conditions: in vivo, 72 h
Outline: (§6)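 S. cerevisiae BY4741 grown at 28 °C in minimal SD medium with 2% glucose. Exponential culture (5 × 10^6 cells/mL) exposed 18 h at 28 °C to compound at 20 μM, washed, resuspended in SD, serially diluted 10-fold, incubated overnight. Spotted onto YPD plates; growth scored by dilution reached after 3 days at 28 °C.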

Saccharomyces cerevisiae [22] = experiment: Toxicity in Saccharomyces cerevisiae assessed as growth inhibition at second dilution at 20 uM after 3 days; type: organism-based; conditions: in vivo, 72 h; outline: as §6

IC50 [1]: 14000 nM
Compound: COc1ccc2[nH]cc(Cc3cc(OC)c(OC)c(OC)c3)c2c1

IC50 [1]: 1600 nM
IC50 (MCF7 [2]): 43 nM
inhibition (Bos taurus): 65%
Compound: COc1cc(Sc2c[nH]c3ccc(Br)cc23)cc(OC)c1OC
growth at 0.5 µM (HeLa [3]): 47%
growth at 1 µM (HeLa [4]): 56%
growth at 0.5 µM (HCT-116 [5]): 60%
growth at 1 µM (HCT-116 [6]): 60%
Activity (HEK293 [7]): Dose-dependent effect
Activity (M14 [8]): Dose-dependent effect
IC50 (M14 [8]): 194 nM
Activity (U-937 [9]): Dose-dependent effect
IC50 (U-937 [9]): 100 nM
inhibition at 48 h, 0.3 µM [10]: 20%
IC50 [11]: 300 nM
Ratio IC50 (Homo sapiens): 7
IC50 [12]: 230 nM
Ratio IC50 (MCF7 [13]): 5.3
IC50 (A10): 210 nM
Ratio IC50 (MCF7 [14]): 4.9
IC50 (HUVEC): 400 nM
Ratio IC50 (MCF7 [15]): 9.3
Activity (HEK293 [16]): tde
Activity (M14 [17]): tde
Activity (U-937 [18]): tde
Activity (HEK293 [19]): Toxic
Activity (M14 [20]): Active
Activity (Saccharomyces cerevisiae [21]): Toxic
Activity (Saccharomyces cerevisiae [22]): Non-toxic

Compound: COC(=O)c1[nH]c2ccc(Cl)cc2c1C(=O)c1cc(OC)c(OC)c(OC)c1
IC50 [1]: 1600 nM
IC50 (MCF7 [2]): 30 nM
inhibition (Bos taurus): 61%

IC50 [1]: > 40000 nM
Compound: CCOC(=O)c1[nH]c2ccc(Cl)cc2c1CCc1cc(OC)c(OC)c(OC)c1

IC50 [1]: 2600 nM
inhibition (Bos taurus): 68%
Compound: COc1cc(Sc2c[nH]c3ccccc23)cc(OC)c1OC

IC50 [1]: 5400 nM
Compound: CCOC(=O)c1[nH]c2ccccc2c1Cc1cc(OC)c(OC)c(OC)c1

IC50 [1]: > 40000 nM
Compound: CCOC(=O)c1c(C)cc(C)n1Cc1cc(OC)c(OC)c(OC)c1

IC50 [1]: > 40000 nM
Compound: COC(=O)c1[nH]c2ccc(OC)cc2c1C(O)c1cc(OC)c(OC)c(OC)c1 (centres undefined)

IC50 [1]: 2600 nM
IC50 (MCF7 [2]): 80 nM
inhibition (Bos taurus): 51%
Compound: CCOC(=O)c1[nH]c2ccccc2c1C(=O)c1cc(OC)c(OC)c(OC)c1

IC50 [1]: 1400 nM
IC50 (MCF7 [2]): 33 nM
inhibition (Bos taurus): 59%
Compound: COC(=O)c1[nH]c2ccc(OC)cc2c1Cc1cc(OC)c(OC)c(OC)c1
growth at 0.5 µM (HeLa [3]): 52%
growth at 1 µM (HeLa [4]): 51%
growth at 0.5 µM (HCT-116 [5]): 69%
growth at 1 µM (HCT-116 [6]): 69%
IC50 (HEK293 [7]): 181 nM
Activity (HEK293 [7]): Dose-dependent effect
Activity (M14 [8]): Dose-dependent effect
IC50 (M14 [8]): 137 nM
Activity (U-937 [9]): Dose-dependent effect
IC50 (U-937 [9]): 189 nM
inhibition at 48 h, 0.3 µM [10]: 20%
IC50 [11]: 70 nM
Ratio IC50 (Homo sapiens): 2.1
IC50 [12]: 190 nM
Ratio IC50 (MCF7 [13]): 5.8
IC50 (A10): 130 nM
Ratio IC50 (MCF7 [14]): 3.9
IC50 (HUVEC): 170 nM
Ratio IC50 (MCF7 [15]): 5.2
Activity (HEK293 [16]): tde
Activity (M14 [17]): tde
Activity (U-937 [18]): tde
Activity (HEK293 [19]): Toxic
Activity (M14 [20]): Active

IC50 [1]: 2800 nM
IC50 (MCF7 [2]): 93 nM
inhibition (Bos taurus): 42%
Compound: CCOC(=O)c1[nH]c2ccc(OC)cc2c1Cc1cc(OC)c(OC)c(OC)c1

IC50 [1]: 28000 nM
Compound: COc1cc(Cc2c[nH]c3ccccc23)cc(OC)c1OC

IC50 [1]: 24000 nM
Compound: COc1cc(Cc2c[nH]c3ccc(Cl)cc23)cc(OC)c1OC

IC50 [1]: 2600 nM
inhibition (Bos taurus): 51%
Compound: COc1cc(Sc2c[nH]c3ccc(Cl)cc23)cc(OC)c1OC

IC50 [1]: 2400 nM
IC50 (MCF7 [2]): 46 nM
inhibition (Bos taurus): 71%
Compound: CCOC(=O)c1[nH]c2ccc(OC)cc2c1Sc1cc(OC)c(OC)c(OC)c1

IC50 [1]: 2700 nM
IC50 (MCF7 [2]): 33 nM
inhibition (Bos taurus): 49%
Compound: COC(=O)c1[nH]c2ccccc2c1C(=O)c1cc(OC)c(OC)c(OC)c1

IC50 [1]: 670 nM
IC50 (MCF7 [2]): 17 nM
inhibition (Bos taurus): 78%
Compound: COC(=O)c1[nH]c2ccc(OC)cc2c1C(=O)c1cc(OC)c(OC)c(OC)c1
growth at 0.5 µM (HeLa [3]): 55%
growth at 1 µM (HeLa [4]): 54%
growth at 0.5 µM (HCT-116 [5]): 57%
growth at 1 µM (HCT-116 [6]): 55%
IC50 (HEK293 [7]): 140 nM
Activity (HEK293 [7]): Dose-dependent effect
Activity (M14 [8]): Dose-dependent effect
IC50 (M14 [8]): 100 nM
Activity (U-937 [9]): Dose-dependent effect
IC50 (U-937 [9]): 155 nM
inhibition at 48 h, 0.3 µM [10]: 20%
IC50 [11]: 35 nM
Ratio IC50 (Homo sapiens): 2.1
IC50 [12]: 190 nM
Ratio IC50 (MCF7 [13]): 11
IC50 (A10): 95 nM
Ratio IC50 (MCF7 [14]): 5.6
IC50 (HUVEC): 110 nM
Ratio IC50 (MCF7 [15]): 6.5
Activity (HEK293 [16]): tde
Activity (M14 [17]): tde
Activity (U-937 [18]): tde
Activity (HEK293 [19]): Toxic
Activity (M14 [20]): Active

IC50 [1]: > 40000 nM
Compound: CCOC(=O)c1[nH]c2ccc(OC)cc2c1C(O)c1cc(OC)c(OC)c(OC)c1 (centres undefined)

IC50 [1]: 2200 nM
inhibition (Bos taurus): 53%
Compound: CCOC(=O)c1[nH]c2ccc(Cl)cc2c1Sc1cc(OC)c(OC)c(OC)c1

IC50 [1]: 1700 nM
IC50 (MCF7 [2]): 87 nM
inhibition (Bos taurus): 49%
Compound: COC(=O)c1[nH]c2ccc(Cl)cc2c1Cc1cc(OC)c(OC)c(OC)c1
